Results published in ChEMBL document CHEMBL1126705, “16 beta-([18F]fluoro)estrogens: systematic investigation of a new series of fluorine-18-labeled estrogens as potential imaging agents for estrogen-receptor-positive breast tumors” (J Med Chem, 1993).

Experiments:
[1] = system: Rattus norvegicus; test: Tested in vivo for the biodistribution in rat uterus/muscle after 3 hours following an intravenous dose of 120 microCi of drug in 10%ethanol saline; type: ADME, organism-based, Muscle tissue
Procedure, shortened: (§1)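 Female Sprague-Dawley rats, 25 days old (~40–53 g), ether-anesthetized, given the 18F-labeled estrogen iv via femoral vein in 10% ethanol saline. […] Others were sacrificed by decapitation at 1 or 3 h. Blood and organs were excised, weighed and gamma counted as % injected dose/g, mean ± SD, typically n = 5 (4–6).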

[2] = system: Rattus norvegicus; test: Tested in vivo for the biodistribution in rat uterus/muscle at 1 hour after intravenous dose of 120 microCi of drug in 10%ethanol saline; type: ADME, organism-based, Muscle tissue; procedure, shortened: as §1
[3] = system: Rattus norvegicus; test: Tested in vivo for the biodistribution in rat uterus/muscle at 1 hour after intravenous dose of 120 microCi of the drug and 15 micro g of estradiol; type: ADME, organism-based, Muscle tissue; procedure, shortened: as §1
[4] = system: Rattus norvegicus; test: Tested in vivo for the biodistribution in rat uterus at 1 hour after intravenous dose of 120 microCi of drug in 10%ethanol saline; type: ADME, organism-based
Procedure, shortened: (§2)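 Immature (25-day-old) female Sprague-Dawley rats, ether-anesthetized, given the fluorine-18-labeled estrogen by femoral vein injection in 10% ethanol saline. […] Other groups were killed by decapitation at 1 or 3 h. Blood and organs were weighed and gamma-counted. Data are % injected dose/g, mean ± SD, typically n = 5 per group.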

[5] = system: Rattus norvegicus; test: Tested in vivo for the biodistribution in blood of female rat after 3 hours following an intravenous dose of 120 microCi of drug in 10%ethanol saline; type: ADME, organism-based
Procedure, shortened: (§3)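 Female Sprague-Dawley rats (25 days old, 40 g) under ether received 120 μCi of tracer iv (femoral vein; effective specific activity 1306 Ci/mmol) in 10% ethanol saline. They were decapitated at 1 h (n = 6) or 3 h (n = 5). Tissues were weighed and gamma-counted, reported as % injected dose/g, mean ± SD.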

[6] = system: Rattus norvegicus; test: Tested in vivo for the biodistribution in rat bone at 1 hour after intravenous dose of 120 microCi of the drug and 15 ug of estradiol; type: ADME, organism-based, Bone element
[7] = system: Rattus norvegicus; test: Tested in vivo for the biodistribution in rat fat after 3 hours following an intravenous dose of 120 microCi of drug in 10%ethanol saline; type: ADME, organism-based, Adipose tissue; procedure, shortened: as §3
[8] = system: Rattus norvegicus; test: Tested in vivo for the biodistribution in rat ovaries after 3 hours following an intravenous dose of 120 microCi of drug in 10%ethanol saline; type: ADME, organism-based, Female gonad; procedure, shortened: as §2
[9] = system: Rattus norvegicus; test: Tested in vivo for the biodistribution in rat muscle at 1 hour after intravenous dose of 120 microCi of the drug and 15 ug of estradiol; type: ADME, organism-based, Muscle tissue; procedure, shortened: as §2
[10] = system: Rattus norvegicus; test: Tested in vivo for the biodistribution in rat fat at 1 hour after intravenous dose of 120 microCi of drug in 10%ethanol saline; type: ADME, organism-based, Adipose tissue; procedure, shortened: as §3
[11] = system: Rattus norvegicus; test: Tested in vivo for the biodistribution in rat uterus after 3 hours following an intravenous dose of 120 microCi of drug in 10%ethanol saline; type: ADME, organism-based; procedure, shortened: as §2
[12] = system: Rattus norvegicus; test: Tested in vivo for the biodistribution in rat uterus at 1 hour after intravenous dose of 120 microCi of the drug and 15 micro g of estradiol; type: ADME, organism-based; procedure, shortened: as §2
[13] = system: Rattus norvegicus; test: Tested in vivo for the biodistribution in rat uterus/blood after 3 hours following an intravenous dose of 120 microCi of drug in 10%ethanol saline; type: ADME, organism-based; procedure, shortened: as §1
[14] = system: Rattus norvegicus; test: Tested in vivo for the biodistribution in rat uterus/blood at 1 hour after intravenous dose of 120 microCi of the drug and 15 ug of estradiol; type: ADME, organism-based; procedure, shortened: as §1
[15] = system: Rattus norvegicus; test: Tested in vivo for the biodistribution in blood of female rat at 1 hour after intravenous dose of 120 microCi of drug in 10%ethanol saline; type: ADME, organism-based; procedure, shortened: as §3
[16] = system: Rattus norvegicus; test: Tested in vivo for the biodistribution in blood of female rat at 1 hour after intravenous dose of 120 microCi of the drug and 15 u g of estradiol; type: ADME, organism-based
[17] = system: Rattus norvegicus; test: Tested in vivo for the biodistribution in rat kidney after 3 hours following an intravenous dose of 120 microCi of drug in 10%ethanol saline; type: ADME, organism-based; procedure, shortened: as §3
[18] = system: Rattus norvegicus; test: Tested in vivo for the biodistribution in rat kidney at 1 hour after intravenous dose of 120 microCi of drug in 10%ethanol saline; type: ADME, organism-based; procedure, shortened: as §3
[19] = system: Rattus norvegicus; test: Tested in vivo for the biodistribution in rat uterus/blood at 1 hour after intravenous dose of 120 microCi of drug in 10%ethanol saline; type: ADME, organism-based; procedure, shortened: as §1
[20] = system: Rattus norvegicus; test: Tested in vivo for the biodistribution in rat liver at 1 hour after intravenous dose of 120 microCi of the drug and 15 u g of estradiol; type: ADME, organism-based; procedure, shortened: as §2
[21] = system: Rattus norvegicus; test: Tested in vivo for the biodistribution in rat liver after 3 hours following an intravenous dose of 120 microCi of drug in 10%ethanol saline; type: ADME, organism-based; procedure, shortened: as §2
[22] = system: Rattus norvegicus; test: Tested in vivo for the biodistribution in rat liver at 1 hour after intravenous dose of 120 microCi of drug in 10%ethanol saline; type: ADME, organism-based; procedure, shortened: as §2
[23] = system: Rattus norvegicus; test: Tested in vivo for the biodistribution in rat muscle after 3 hours following an intravenous dose of 120 microCi of drug in 10%ethanol saline; type: ADME, organism-based, Muscle tissue; procedure, shortened: as §2
[24] = system: Rattus norvegicus; test: Tested in vivo for the biodistribution in rat ovaries at 1 hour after intravenous dose of 120 microCi of drug in 10%ethanol saline; type: ADME, organism-based, Female gonad; procedure, shortened: as §2
[25] = system: Rattus norvegicus; test: Tested in vivo for the biodistribution in rat ovaries at 1 hour after intravenous dose of 120 microCi of the drug and 15 ug of estradiol; type: ADME, organism-based, Female gonad; procedure, shortened: as §2
[26] = Partition coefficient (logP); type: physicochemical; conditions: octanol/water
Procedure, shortened: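 Octanol/water log P estimated from log k'w measured by reversed-phase HPLC (Minick method) on a C8 silica column.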

[27] = system: Rattus norvegicus; test: Tested in vivo for the biodistribution in rat bone after 3 hours following an intravenous dose of 120 microCi of drug in 10%ethanol saline; type: ADME, organism-based, Bone element; procedure, shortened: as §3
[28] = system: Rattus norvegicus; test: Tested in vivo for the biodistribution in rat fat at 1 hour after intravenous dose of 120 microCi of the drug and 15 micro g of estradiol; type: ADME, organism-based, Adipose tissue
[29] = system: Rattus norvegicus; test: Tested in vivo for the biodistribution in rat kidney at 1 hour after intravenous dose of 120 microCi of the drug and 15 u g of estradiol; type: ADME, organism-based
[30] = biological target: T1, Alpha-fetoprotein (Rattus norvegicus) (UniProt P02773); test: Relative binding affinity for Alphafetoprotein
T1 sequence (whole entry): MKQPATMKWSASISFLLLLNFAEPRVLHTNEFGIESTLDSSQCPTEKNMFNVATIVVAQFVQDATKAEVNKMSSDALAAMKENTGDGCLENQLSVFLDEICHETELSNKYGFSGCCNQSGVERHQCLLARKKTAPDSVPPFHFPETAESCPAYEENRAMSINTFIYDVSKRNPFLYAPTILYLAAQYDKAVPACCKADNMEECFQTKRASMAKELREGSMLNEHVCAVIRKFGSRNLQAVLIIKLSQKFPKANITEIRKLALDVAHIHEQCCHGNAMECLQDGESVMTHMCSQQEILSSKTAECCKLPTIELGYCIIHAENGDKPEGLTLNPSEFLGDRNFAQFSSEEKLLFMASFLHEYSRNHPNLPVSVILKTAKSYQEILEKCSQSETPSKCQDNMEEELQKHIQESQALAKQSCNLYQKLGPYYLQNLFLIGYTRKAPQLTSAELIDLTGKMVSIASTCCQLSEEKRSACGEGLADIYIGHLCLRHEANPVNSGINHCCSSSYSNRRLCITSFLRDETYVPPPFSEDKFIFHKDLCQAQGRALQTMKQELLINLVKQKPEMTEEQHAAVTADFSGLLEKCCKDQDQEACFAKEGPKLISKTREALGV

[31] = biological target: T2, Sex hormone-binding globulin (Homo sapiens) (UniProt P04278); test: Relative binding affinity against sex steroid binding protein (SBP)
T2 sequence (whole entry): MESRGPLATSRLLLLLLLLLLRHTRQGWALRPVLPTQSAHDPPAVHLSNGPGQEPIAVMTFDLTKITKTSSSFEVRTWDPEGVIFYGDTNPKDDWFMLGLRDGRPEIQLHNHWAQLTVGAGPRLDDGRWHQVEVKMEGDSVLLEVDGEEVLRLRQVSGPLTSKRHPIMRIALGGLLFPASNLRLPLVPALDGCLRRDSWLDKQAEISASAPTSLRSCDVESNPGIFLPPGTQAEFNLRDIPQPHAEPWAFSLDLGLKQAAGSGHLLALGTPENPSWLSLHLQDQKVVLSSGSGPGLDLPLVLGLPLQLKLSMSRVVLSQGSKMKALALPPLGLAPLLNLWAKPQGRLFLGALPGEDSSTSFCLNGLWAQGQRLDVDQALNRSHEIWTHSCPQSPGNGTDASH

[32] = system: Rattus norvegicus; test: Tested in vivo for the biodistribution in rat bone at 1 hour after intravenous dose of 120 microCi of drug in 10%ethanol saline; type: ADME, organism-based, Bone element; procedure, shortened: as §3
[33] = system: Rattus norvegicus; test: Tested in vivo for the biodistribution in rat muscle at 1 hour after intravenous dose of 120 microCi of drug in 10%ethanol saline; type: ADME, organism-based, Muscle tissue; procedure, shortened: as §2
[34] = biological target: T3, Estrogen receptor (Rattus norvegicus) (UniProt P06211+Q62986)
[35] = biological target: T3, Estrogen receptor (Rattus norvegicus); remark: listed apart in the source

## C[C@]12CC[C@@H]3c4ccc(O)cc4CC[C@H]3[C@@H]1C[C@H](F)[C@@H]2O
[1]
  Injected: 9.05%
[2]
  Injected: 15.22%
[3]
  Injected: 2.685%
[4]
  Injected: 4.994%
[5]
  Injected: 0.534%
[6]
  Injected: 1.216%
[7]
  Injected: 0.131%
[8]
  Injected: 0.615%
[9]
  Injected: 0.466%
[10]
  Injected: 0.31%
[11]
  Injected: 1.176%
[12]
  Injected: 1.257%
[13]
  Injected: 2.273%
[14]
  Injected: 0.857%
[15]
  Injected: 0.949%
[16]
  Injected: 1.486%
[17]
  Injected: 0.821%
[18]
  Injected: 2.051%
[19]
  Injected (dose/g): 5.631%
[20]
  Injected: 3.771%
[21]
  Injected (dose/g): 1.483%
[22]
  Injected (dose/g): 2.957%
[23]
  Injected (dose/g): 0.151%
[24]
  Injected (dose/g): 1.91%
[25]
  Injected (dose/g): 1.189%
[26]
  logP: 2.81
[27]
  Injected (dose/g): 1.201%
[28]
  Injected (dose/g): 0.391%
[29]
  Injected (dose/g): 3.388%
[30]
  relative binding affinity (RBA): 20
[31]
  relative binding affinity (RBA): 8.9
[32]
  Injected (dose/g): 1.008%
[33]
  Injected (dose/g): 0.402%
[34]
  NSB: 0.63
[35]
  BSI: 19
